Activity calls are given as the source filed them. The rule behind the calls is not given here.
Tests used:
HCT-116 [1] = assay: Antiproliferative activity against human HCT-116 cells harboring PI3KCA mutant assessed as cell growth inhibition incubated for 96 hrs by SRB assay; assay type: functional
[2] = Cmax in BALB/C mouse liver at 2.5 mg/kg, iv by LC-MS/MS analysis; assay type: ADME, organism-based
In short: (§1)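 Female BALB/c mice, 6–8 weeks old, given 2.5 mg/kg i.v. in 10% DMSO, 0.5% Tween 20 in saline. Plasma came from serial bleeds; tissues were homogenized in 2 or 3 volumes PBS. Samples were methanol-precipitated with an analogue internal standard, then LC-MS/MS by multiple reaction monitoring against an 8-point external calibration of 2–20,000 nmol/L. Parameters came from WinNonlin noncompartmental analysis, model 201 for plasma and model 200 for tissues.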

OVCAR-3 [3] = assay: Antitumor activity against human OVCAR-3 cells xenografted female Ncr model assessed as T/C at 15 mg/kg, ip administered daily for 15 days relative to control; assay type: functional; settings: time 15 day
[4] = AUClast in BALB/C mouse liver at 2.5 mg/kg, iv by LC-MS/MS analysis; assay type: ADME, organism-based; in short: as §1
MDA-MB-435 = assay: Antitumor activity against ERB-B2 overexpressing human MDA-MB-435 cells xenografted female Ncr model assessed as T/C at 30 mg/kg, ip administered twice a daily for 14 days relative to control; assay type: functional; settings: time 14 day
PC-3 [5] = assay: Antitumor activity against PTEN null human PC-3 cells xenografted male Ncr model assessed as T/C at 30 mg/kg, ip administered twice a daily for 14 days relative to control; assay type: functional; settings: time 14 day
[6] = Drug metabolism in human microsomes incubated for 30 mins by LC-MS/MS analysis; assay type: ADME, Microsome; settings: read-out: Drug metabolism
In short: (§2)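 Mouse or human microsomes incubated 30 min with inhibitor at 1 or 10 μmol/L. Metabolite detection by LC-MS/MS on an ion trap, with a 10–90% methanol gradient over 6 min and scan range 50–1,000 amu.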

HCT-116 [7] = assay: Antitumor activity against PIK3CA mutant human HCT-116 cells xenografted female Ncr model assessed as T/C at 30 mg/kg, ip administered twice a daily for 21 days relative to control; assay type: functional; settings: time 21 day
U-87 MG [8] = settings: Homo sapiens, time 24.0 hrs
OVCAR-3 [9] = settings: Homo sapiens, dose 100.0 mg/kg, route ip, time 750.0 min
[10] = Cmax in BALB/C mouse kidney at 2.5 mg/kg, iv by LC-MS/MS analysis; assay type: ADME, organism-based; in short: as §1
[11] = Volume of distribution in BALB/C mouse plasma at 50 mg/kg, ip by LC-MS/MS analysis; assay type: ADME, organism-based; settings: in vivo
In short: (§3)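 Female BALB/c mice, 6–8 weeks old, dosed i.p. at 50 mg/kg in 20% […] β-cyclodextrin in saline, 0.1 mL/10 g. Serial blood samples; plasma was methanol-precipitated with an analogue internal standard. LC-MS/MS multiple reaction monitoring, external calibration 2–20,000 nmol/L. Noncompartmental analysis, model 200.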

[12] = Clearance in BALB/C mouse plasma at 2.5 mg/kg, iv by LC-MS/MS analysis; assay type: ADME, organism-based; in short: as §1
[13] = Drug metabolism in mouse microsomes incubated for 30 mins by LC-MS/MS analysis; assay type: ADME, Microsome; settings: read-out: Drug metabolism; in short: as §2
HCT-116 [14] = assay: Antitumor activity against PIK3CA mutant human HCT-116 cells xenografted female Ncr model assessed as T/C at 30 mg/kg, ip administered once a daily for 14 days relative to control; assay type: functional; settings: time 14 day
[15] = Inhibition of recombinant human PI3K in cricetulus griseus CHO cells expressing GFP-tagged AKT2 assessed as translocation to the plasma membrane following IGF-1 stimulation by fluorescence assay
In short: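 CHO cells expressing GFP-tagged AKT1, AKT2, AKT3 or PDK1, held in 0.05% serum with 0.1% BSA and stimulated with 100 nmol/L IGF-1. Plasma-membrane translocation was read by automated fluorescence imaging, with IC50 from concentration-response curves; Z' above 0.5.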

A2780 = assay: Antiproliferative activity against human A2780 cells harboring PI3KCA/PTEN mutant assessed as cell growth inhibition incubated for 96 hrs by SRB assay; assay type: functional
MDA-MB-468 = assay: Antiproliferative activity against human MDA-MB-468 cells harboring PTEN deletion assessed as cell growth inhibition incubated for 96 hrs by SRB assay; assay type: functional
[16] = Tmax in BALB/C mouse plasma at 50 mg/kg, ip by LC-MS/MS analysis; assay type: ADME, organism-based; settings: in vivo; in short: as §3
U-87 MG [17] = assay: Inhibition of cell invasion in human U-87MG cells at 50 nmol/L by transwell assay relative to control
PC-3 [18] = assay: Antiproliferative activity against human PC-3 cells harboring PTEN deletion assessed as cell growth inhibition incubated for 96 hrs by SRB assay; assay type: functional
U-87 MG [19] = assay: Antitumor activity against PTEN null human U-87MG cells xenografted female Ncr model assessed as T/C at 70 mg/kg, ip administered once a daily for 14 days relative to control; assay type: functional, U-87MG ATCC; settings: time 14 day
[20] = Antitumor activity against PIK3CA mutant human […] cells xenografted female Ncr model assessed as T/C at 100 mg/kg, ip administered twice a daily for 16 days relative to control; assay type: functional; settings: time 16 day
[21] = Tmax in BALB/C mouse spleen at 2.5 mg/kg, iv by LC-MS/MS analysis; assay type: ADME, organism-based; in short: as §1
A549 = assay: Antiproliferative activity against human A549 cells harboring AKT assessed as cell growth inhibition incubated for 96 hrs by SRB assay; assay type: functional
IGROV-1 [22] = assay: Antitumor activity against PIK3CA mutant human IGROV-1 cells xenografted female Ncr model assessed as T/C at 70 mg/kg, ip administered once a daily for 14 days relative to control; assay type: functional; settings: time 14 day
U-87 MG [23] = assay: Antitumor activity against PTEN null human U-87MG cells xenografted female Ncr model assessed as T/C at 40 mg/kg, ip administered once a daily for 14 days relative to control; assay type: functional, U-87MG ATCC; settings: time 14 day
HCT-116 [24] = assay: Antitumor activity against PIK3CA mutant human HCT-116 cells xenografted female Ncr model assessed as body weight loss at 30 mg/kg, ip administered twice a daily for 14 days relative to control; settings: time 14 day
HCT-116 [25] = assay: Antitumor activity against PIK3CA mutant human HCT-116 cells xenografted female Ncr model assessed as T/C at 30 mg/kg, ip administered twice a daily for 14 days relative to control; assay type: functional; settings: time 14 day
PC-3 [26] = assay: Antitumor activity against PTEN null human PC-3 cells xenografted male Ncr model assessed as body weight loss at 30 mg/kg, ip administered twice a daily for 14 days relative to control; settings: time 14 day
IGROV-1 [27] = assay: Antiproliferative activity against human IGROV-1 cells harboring PI3KCA/PTEN mutant assessed as cell growth inhibition incubated for 96 hrs by SRB assay; assay type: functional
[28] = Volume of distribution in BALB/C mouse plasma at 2.5 mg/kg, iv by LC-MS/MS analysis; assay type: ADME, organism-based; in short: as §1

Oc1cccc(-c2nc(N3CCOCC3)c3oc4ncccc4c3n2)c1 [PI-103]
GI50 (HCT-116 [1]): 930 nM | Cmax [2]: 802 nM | T/C (OVCAR-3 [3]): 61% | AUC(0-t) [4]: 0.801 µM·h | T/C (MDA-MB-435): 69.8% | T/C (PC-3 [5]): 43.3% | metabolised at 0.5 h [6]: > 70% | T/C (HCT-116 [7]): 48% | inhibition (U-87 MG [8]): Active | inhibition (OVCAR-3 [9]): Active | Cmax [10]: 2020 nM | Vd [11]: 0.71 L | clearance [12]: 3.17 mL/min | metabolised at 0.5 h [13]: > 70% | T/C (HCT-116 [14]): 68% | IC50 [15]: 13 nM | GI50 (A2780): 500 nM | GI50 (MDA-MB-468): 690 nM | Tmax [16]: 15 min | inhibition at 0.05 µM (U-87 MG [17]): 44% | GI50 (PC-3 [18]): 100 nM | T/C (U-87 MG [19]): 45.8% | T/C [20]: 36% | Tmax [21]: 4.98 min | GI50 (A549): 210 nM | T/C (IGROV-1 [22]): 74.7% | T/C (U-87 MG [23]): 89.1% | Body weight loss (HCT-116 [24]): <15% | T/C (HCT-116 [25]): 28% | Body weight loss (PC-3 [26]): <15% | GI50 (IGROV-1 [27]): 60 nM | Vd [28]: 0.2 L

Reference: ChEMBL document CHEMBL5661974, “Pharmacologic characterization of a potent inhibitor of class I phosphatidylinositide 3-kinases” (Cancer Res, 2007)
